{
  "source": "paper PMC8010999",
  "about": "(Journal of medicinal chemistry, 2020)",
  "key": {"MMP-12": {"target": "MMP-12 (Mus musculus, UniProt P34960)", "sequence (P34960 110-473)": "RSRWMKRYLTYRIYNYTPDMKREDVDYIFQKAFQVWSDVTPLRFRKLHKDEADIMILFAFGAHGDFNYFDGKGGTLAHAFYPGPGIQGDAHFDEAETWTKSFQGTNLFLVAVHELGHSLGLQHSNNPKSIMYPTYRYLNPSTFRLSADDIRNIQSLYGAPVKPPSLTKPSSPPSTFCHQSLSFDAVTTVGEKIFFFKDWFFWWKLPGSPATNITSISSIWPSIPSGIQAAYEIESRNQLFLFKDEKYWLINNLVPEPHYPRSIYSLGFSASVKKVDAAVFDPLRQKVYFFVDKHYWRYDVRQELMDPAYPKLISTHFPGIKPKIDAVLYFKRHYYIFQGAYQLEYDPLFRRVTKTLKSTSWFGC", "experiment": "99mTc-AGA-2 binding specificity", "conditions": "co-incubation with 500-fold molar excess, P < 0.001", "how_it_was_run": "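Tissues came from Apoe−/− mice given angiotensin II (1,000 ng/kg/min) by subcutaneous minipump for 4 weeks. Tracer binding was compared in aneurysmal aorta and in normal-size infrarenal aorta, with or without MMP inhibitors.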"}, "rhMMP-12": {"target": "rhMMP-12 (Homo sapiens, UniProt P39900)", "sequence (P39900 106-470)": "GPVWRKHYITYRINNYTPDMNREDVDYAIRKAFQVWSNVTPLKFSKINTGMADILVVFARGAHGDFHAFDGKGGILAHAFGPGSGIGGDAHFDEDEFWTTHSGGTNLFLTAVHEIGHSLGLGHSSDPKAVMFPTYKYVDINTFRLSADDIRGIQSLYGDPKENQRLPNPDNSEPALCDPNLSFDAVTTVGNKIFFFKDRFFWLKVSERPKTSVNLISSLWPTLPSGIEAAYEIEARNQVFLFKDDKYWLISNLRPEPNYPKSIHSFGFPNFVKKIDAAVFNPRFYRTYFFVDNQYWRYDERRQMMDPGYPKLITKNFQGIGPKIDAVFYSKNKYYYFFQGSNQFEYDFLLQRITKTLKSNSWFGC", "experiment": "MMP affinity determination", "assay_type": "biochemical", "how_it_was_run": "(§1)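 Inhibition constants were derived from the kinetic effect of the test compound on MMP cleavage of the fluorogenic substrate Mca-Lys-Pro-Leu-Gly-Leu-Dpa-Ala-Arg-NH2. Conditions: 50 mM Tris/HCl pH 6.8, 10 mM CaCl2, 25 °C, with 0.2–0.5 nM enzyme. […] Fluorescence was monitored, and Ki was obtained by the Horovitz–Levitzki method.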"}, "rhMMP-7": {"target": "T1, rhMMP-7 (Homo sapiens, UniProt P09237)", "T1 sequence (P09237 95-267)": "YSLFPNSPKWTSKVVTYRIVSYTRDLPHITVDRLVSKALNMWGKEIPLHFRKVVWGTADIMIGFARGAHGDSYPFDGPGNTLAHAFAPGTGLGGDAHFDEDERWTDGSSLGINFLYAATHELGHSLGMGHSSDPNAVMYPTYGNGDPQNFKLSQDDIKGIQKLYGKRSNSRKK", "experiment": "MMP affinity determination", "assay_type": "biochemical", "conditions": "relative to CGA", "how_it_was_run": "as §1"}},
  "data": [
    {"smiles": "CNC(=O)[C@H](Cc1c[nH]c2ccccc12)NC(=O)[C@@H](CC(=O)NO)CC(C)C", "note": "[GM6001, reference compound]", "values": [
      {"measurement": "effect on 99mTc-AGA-2 binding to AAA tissue", "setting": "MMP-12", "result": "significantly reduced"}
    ]},
    {"smiles": "CC(C)C[C@H]1C(=O)N[C@H](C(=O)O)Cc2ccc(cc2)OCCC[C@@H]1C(=O)NO", "note": "[CGA]", "values": [
      {"measurement": "selectivity for rhMMP-12 relative to rhMMP-13", "setting": "rhMMP-12; against rhMMP-13", "result": 28, "unit": "folds"}
    ]},
    {"smiles": "CC(C)C[C@H]1C(=O)N[C@H](C(=O)N[C@@H](CCC(=O)O)C(=O)O)Cc2ccc(cc2)OCCC[C@@H]1C(=O)NO", "note": "[CGA-1]", "values": [
      {"measurement": "selectivity for rhMMP-12 relative to rhMMP-7", "setting": "rhMMP-12; against rhMMP-7", "result": "at least 12 folds"}
    ]},
    {"smiles": "CC(C)C[C@H](CC(=O)NO)C(=O)N[C@@H](Cc1ccccc1)C(=O)O", "note": "[AGA]", "values": [
      {"measurement": "drop in potency for MMP-7 on ring opening from cyclic CGA to acyclic AGA", "setting": "rhMMP-7", "result": 10, "unit": "fold"},
      {"measurement": "drop in potency for MMP-12 on ring opening from cyclic CGA to acyclic AGA", "setting": "rhMMP-12; relative to CGA", "result": 10, "unit": "fold"},
      {"measurement": "effect on 99mTc-AGA-2 binding to AAA tissue", "setting": "MMP-12", "result": "significantly reduced"}
    ]}
  ]
}
